# Results from ChEMBL document CHEMBL1131482 (J Med Chem, 1998).
# Active and inactive are the calls of the source.
# How the values were obtained:
# Mus musculus [1] = test: Licking latency was measured after 30 min treatment (at dose=10 mg/kg) by using mouse hot plate test; type: functional
# Outline: (§1)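 Male Swiss-Webster mice (22-28 g), 23 ± 1 °C, 12-h light/dark cycle, food and water ad libitum. Hot plate at 52.5 ± 0.1 °C with licking latency as read-out and 45 s cutoff. Mice with pre-drug latency below 12 or over 18 s were rejected. Compounds given sc, 5-12 mice per test. Significance was assessed by Dunnett's two-tailed test, P < 0.05.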
# Mus musculus [2] = test: Licking latency was measured after 15 min treatment (at dose=10 mg/kg) by using mouse hot plate test; type: functional; outline: as §1
# Mus musculus [3] = test: Licking latency was measured after 45 min treatment (at dose=50 mg/kg) by using mouse hot plate test; type: functional; outline: as §1
# Mus musculus [4] = test: MAD: minimal dose able to induce a statistically significant increase of the pain threshold, done on mouse; sc; IA = inactive; type: functional, organism-based
# Outline: (§2)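 Mouse hot plate test (52.5 ± 0.1 °C, 45 s cutoff) after sc dosing, in male Swiss-Webster mice. The value is the lowest dose giving a statistically significant rise in pain threshold. Dunnett's two-tailed test compared treated mice at maximum reaction time with pretest time, P < 0.05.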
# Mus musculus [5] = test: Licking latency was measured after 30 min treatment (at dose=50 mg/kg) by using mouse hot plate test; type: functional; outline: as §1
# Mus musculus [6] = test: Licking latency was measured before treatment (at dose=10 mg/kg) by using mouse hot plate test; type: functional; outline: as §1
# Mus musculus [7] = test: Licking latency was measured before treatment (at dose=50 mg/kg) by using mouse hot plate test; type: functional
# Outline: (§3)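 Male Swiss-Webster mice (22-28 g), 23 ± 1 °C, 12-h light/dark cycle. Hot plate at 52.5 ± 0.1 °C. Mice with pre-drug licking latency below 12 s or over 18 s were rejected. Cutoff 45 s. Compound given sc; latency read before dosing and at 15, 30 and 45 min. 5-12 mice per test.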
# Mus musculus [8] = test: Licking latency was measured after 15 min treatment (at dose=50 mg/kg) by using mouse hot plate test; type: functional; outline: as §1
# Mus musculus [9] = test: Licking latency was measured after 45 min treatment (at dose=10 mg/kg) by using mouse hot plate test; type: functional; outline: as §1
# Mus musculus [10] = test: MNTD:Maximal nontoxic dose of the compound, done on mouse; sc; type: functional
# Outline: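 Male Swiss-Webster mice dosed sc. The value is the highest dose causing no visible behavioural change (tremors, convulsions, hypomotility etc.), so that treated mice could not be told apart from untreated ones. Behaviour was scored by the Irwin method in groups of at least 10 animals.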
# Mus musculus [11] = species: Mus musculus; test: Analgesic efficacy is expressed as percentage of that epibatidine, done on mouse.; type: functional
# Mus musculus [12] = test: Licking latency was measured after 15 min treatment (at dose=25 mg/kg) by using mouse hot plate test; type: functional; outline: as §1
# Mus musculus [13] = test: Licking latency was measured after 15 min treatment (at dose=5 mg/kg) by using mouse hot plate test; type: functional; outline: as §1
# Mus musculus [14] = test: Licking latency was measured after 30 min treatment (at dose=25 mg/kg) by using mouse hot plate test; type: functional; outline: as §1
# Mus musculus [15] = test: Licking latency was measured after 30 min treatment (at dose=5 mg/kg) by using mouse hot plate test; type: functional; outline: as §1
# Mus musculus [16] = test: Licking latency was measured after 45 min treatment (at dose=25 mg/kg) by using mouse hot plate test; type: functional; outline: as §1
# Mus musculus [17] = test: Licking latency was measured before treatment (at dose=25 mg/kg) by using mouse hot plate test; type: functional; outline: as §1
# Mus musculus [18] = test: Licking latency was measured after 45 min treatment (at dose=5 mg/kg) by using mouse hot plate test; type: functional; outline: as §1
# Mus musculus [19] = species: Mus musculus; test: Analgesic efficacy is expressed as percentage of that morphine, done on mouse.; type: functional
# Mus musculus [20] = test: Licking latency was measured before treatment (at dose=5 mg/kg) by using mouse hot plate test; type: functional; outline: as §3
# Mus musculus [21] = test: MAD: minimal dose able to induce a statistically significant increase of the pain threshold, done on mouse; sc; type: functional; outline: as §2
# Mus musculus [22] = test: 15.5 Licking latency was measured after 15 min treatment (at dose=5 mg/kg) by using mouse hot plate test; type: functional; outline: as §1
# Mus musculus [23] = test: Licking latency was measured before treatment (at dose=3 mg/kg) by using mouse hot plate test; type: functional; outline: as §3
# Mus musculus [24] = test: Licking latency was measured after 30 min treatment (at dose=3 mg/kg) by using mouse hot plate test; type: functional; outline: as §1
# Mus musculus [25] = test: Licking latency was measured after 45 min treatment (at dose=3 mg/kg) by using mouse hot plate test; type: functional; outline: as §1
# Mus musculus [26] = test: Licking latency was measured after 15 min treatment (at dose=3 mg/kg) by using mouse hot plate test; type: functional; outline: as §1
# Mus musculus [27] = test: Licking latency was measured after 30 min treatment (at dose=25 mg/kg) by using mouse hot plate test (*P<0.01); type: functional; outline: as §1
Compound,Licking latency (Mus musculus [1]),Licking latency (Mus musculus [2]),Licking latency (Mus musculus [3]),MAD (Mus musculus [4]),Licking latency (Mus musculus [5]),Licking latency (Mus musculus [6]),Licking latency (Mus musculus [7]),Licking latency (Mus musculus [8]),Licking latency (Mus musculus [9]),MNTD (Mus musculus [10]),Analgesic efficacy compared to epibatidine (Mus musculus [11]),Licking latency (Mus musculus [12]),Licking latency (Mus musculus [15]),Licking latency (Mus musculus [16]),Licking latency (Mus musculus [17]),Licking latency (Mus musculus [18]),Analgesic efficacy compared to morphine (Mus musculus [19]),Licking latency (Mus musculus [20]),MAD (Mus musculus [21]),other results
CCC(=O)N1CC2CCC(C1)N2c1ccc(Cl)nn1,16.7 s,16 s,14 s,inactive,13 s,15.8 s,14.6 s,17 s,16.1 s,>50 mg/kg,–,–,–,–,–,–,–,–,–,–
Clc1ccc(N2C3CCC2CN(Cc2ccccc2)C3)nn1,–,–,17.6 s,inactive,15.3 s,–,14.8 s,17.2 s,–,>50 mg/kg,–,–,–,–,–,–,–,–,–,–
CSc1nc(Cl)cc(N2CC3CCC(C2)N3)n1,–,–,–,–,–,–,–,–,–,30 mg/kg,182%,40.8 s,20.5 s,36.5 s,15.1 s,18.7 s,149%,14.7 s,5 mg/kg,Licking latency (Mus musculus [13]): 20.3 s; Licking latency (Mus musculus [14]): 43.8 s
Clc1cncc(N2CC3CCC(C2)N3)n1,22.5 s,24.6 s,–,–,–,13.6 s,–,–,22.3 s,15 mg/kg,70%,–,15.5 s,–,–,15.7 s,57%,15.1 s,5 mg/kg,Licking latency (Mus musculus [22]): 19.7 s
Clc1nccc(N2CC3CCC(C2)N3)n1,26 s,31.1 s,–,–,–,15.3 s,–,–,24.3 s,15 mg/kg,99%,–,–,–,–,–,82%,–,3 mg/kg,Licking latency (Mus musculus [23]): 14.5 s; Licking latency (Mus musculus [24]): 17.4 s; Licking latency (Mus musculus [25]): 16.2 s; Licking latency (Mus musculus [26]): 21.3 s
Clc1cc(N2CC3CCC(C2)N3)ncn1,19.7 s,22.2 s,–,–,–,13.6 s,–,–,19.6 s,30 mg/kg,156%,39.5 s,–,39.1 s,14.9 s,–,127%,–,10 mg/kg,Licking latency (Mus musculus [27]): 38.5 s
